Test results as given in ChEMBL document CHEMBL2176978, “Fragment-based discovery of bromodomain inhibitors part 2: optimization of phenylisoxazole sulfonamides” (J Med Chem, 2012).
≈ marks a conversion by molar mass, not a printed value.

Key:
[1] = biological target: T1, ATPase family AAA domain-containing protein 2B (Homo sapiens) (UniProt Q9ULI0); assay: Inhibition of His6FLAG-tagged ATD2B expressed in Escherichia coli assessed as change in melting temperature at 100 uM by thermal shift assay
T1 sequence (whole entry): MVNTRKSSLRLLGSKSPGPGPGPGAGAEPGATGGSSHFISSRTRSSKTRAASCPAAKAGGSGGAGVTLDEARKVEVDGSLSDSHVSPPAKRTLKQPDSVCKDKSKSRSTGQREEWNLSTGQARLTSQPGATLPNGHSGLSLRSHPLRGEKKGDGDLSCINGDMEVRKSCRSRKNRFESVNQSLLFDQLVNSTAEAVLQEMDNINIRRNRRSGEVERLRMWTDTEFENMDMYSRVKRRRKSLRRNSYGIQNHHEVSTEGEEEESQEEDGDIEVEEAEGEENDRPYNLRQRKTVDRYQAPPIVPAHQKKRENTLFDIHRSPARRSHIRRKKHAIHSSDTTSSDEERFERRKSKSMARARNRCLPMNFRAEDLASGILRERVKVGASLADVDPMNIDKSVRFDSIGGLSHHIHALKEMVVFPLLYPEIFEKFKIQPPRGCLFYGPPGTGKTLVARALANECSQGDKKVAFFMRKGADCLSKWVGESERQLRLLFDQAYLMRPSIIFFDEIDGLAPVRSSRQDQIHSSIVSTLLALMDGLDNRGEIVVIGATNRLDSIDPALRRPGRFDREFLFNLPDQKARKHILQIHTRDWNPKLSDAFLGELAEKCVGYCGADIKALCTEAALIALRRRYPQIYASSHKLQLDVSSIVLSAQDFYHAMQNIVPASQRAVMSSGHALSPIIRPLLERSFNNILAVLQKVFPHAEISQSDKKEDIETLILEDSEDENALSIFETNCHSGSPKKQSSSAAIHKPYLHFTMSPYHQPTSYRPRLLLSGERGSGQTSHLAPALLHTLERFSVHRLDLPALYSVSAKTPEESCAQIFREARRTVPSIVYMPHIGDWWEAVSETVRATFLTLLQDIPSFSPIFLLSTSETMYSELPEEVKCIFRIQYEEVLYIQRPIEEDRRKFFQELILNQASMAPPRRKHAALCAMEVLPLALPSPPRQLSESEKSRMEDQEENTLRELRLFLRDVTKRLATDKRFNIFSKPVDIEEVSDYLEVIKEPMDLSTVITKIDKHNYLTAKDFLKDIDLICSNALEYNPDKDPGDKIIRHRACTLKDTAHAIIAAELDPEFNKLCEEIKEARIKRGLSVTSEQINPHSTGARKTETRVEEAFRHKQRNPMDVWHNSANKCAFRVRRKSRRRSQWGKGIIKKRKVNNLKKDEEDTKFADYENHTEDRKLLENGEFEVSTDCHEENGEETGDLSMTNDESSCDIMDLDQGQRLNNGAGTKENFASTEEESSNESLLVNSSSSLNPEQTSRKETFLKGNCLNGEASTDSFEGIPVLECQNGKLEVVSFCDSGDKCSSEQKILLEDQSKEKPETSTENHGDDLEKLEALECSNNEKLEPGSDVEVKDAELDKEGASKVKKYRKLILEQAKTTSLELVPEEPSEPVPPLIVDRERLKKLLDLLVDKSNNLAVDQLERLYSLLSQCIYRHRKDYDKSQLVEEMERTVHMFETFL
Method in brief: (§1)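 Thermal melt: protein heated with or without 100 μM compound, at least duplicate; Sypro orange at 1:1000 in PBS with 10% glycerol; ramp 1 °C/min, fluorescence read every 0.5 °C; ΔTm reported.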

[2] = biological target: Bromodomain adjacent to zinc finger domain protein 2B (Homo sapiens) (UniProt Q9UIF8); assay: Inhibition of His6FLAG-tagged BAZ2B expressed in Escherichia coli assessed as change in melting temperature at 100 uM by thermal shift assay; method in brief: as §1
[3] = biological target: Bromodomain-containing protein 2 (Homo sapiens, UniProt P25440); assay: Inhibition of His6FLAG-tagged BRD2-BD1 expressed in Escherichia coli assessed as change in melting temperature at 100 uM by thermal shift assay; method in brief: as §1
Chain of Bromodomain-containing protein 2 (P25440 whole entry, looked up): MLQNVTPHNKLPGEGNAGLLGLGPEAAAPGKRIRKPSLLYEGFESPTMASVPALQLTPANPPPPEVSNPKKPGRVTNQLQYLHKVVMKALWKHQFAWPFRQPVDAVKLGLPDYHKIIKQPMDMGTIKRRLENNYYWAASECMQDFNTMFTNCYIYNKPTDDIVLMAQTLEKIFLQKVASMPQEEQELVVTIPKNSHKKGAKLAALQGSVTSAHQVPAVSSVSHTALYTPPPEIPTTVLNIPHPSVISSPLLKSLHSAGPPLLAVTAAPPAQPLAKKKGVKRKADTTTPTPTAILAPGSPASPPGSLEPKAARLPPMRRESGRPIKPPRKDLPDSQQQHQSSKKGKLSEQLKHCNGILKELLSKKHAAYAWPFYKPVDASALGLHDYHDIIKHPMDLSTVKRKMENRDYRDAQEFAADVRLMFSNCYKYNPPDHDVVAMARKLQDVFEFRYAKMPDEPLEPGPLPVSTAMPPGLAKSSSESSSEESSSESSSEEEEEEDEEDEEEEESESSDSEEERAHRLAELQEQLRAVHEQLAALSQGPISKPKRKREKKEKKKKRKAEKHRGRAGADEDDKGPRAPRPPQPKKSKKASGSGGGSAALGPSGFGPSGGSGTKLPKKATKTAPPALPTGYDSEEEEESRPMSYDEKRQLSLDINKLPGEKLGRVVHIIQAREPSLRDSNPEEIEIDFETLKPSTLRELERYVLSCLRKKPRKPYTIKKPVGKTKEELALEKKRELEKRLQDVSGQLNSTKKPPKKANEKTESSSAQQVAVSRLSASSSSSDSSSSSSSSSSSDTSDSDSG

[4] = biological target: CREB-binding protein (Homo sapiens) (UniProt Q92793); assay: Inhibition of His6FLAG-tagged CREBBP expressed in Escherichia coli assessed as change in melting temperature at 100 uM by thermal shift assay; method in brief: as §1
Chain of CREB-binding protein (Homo sapiens) (Q92793 2-2442 limits assumed): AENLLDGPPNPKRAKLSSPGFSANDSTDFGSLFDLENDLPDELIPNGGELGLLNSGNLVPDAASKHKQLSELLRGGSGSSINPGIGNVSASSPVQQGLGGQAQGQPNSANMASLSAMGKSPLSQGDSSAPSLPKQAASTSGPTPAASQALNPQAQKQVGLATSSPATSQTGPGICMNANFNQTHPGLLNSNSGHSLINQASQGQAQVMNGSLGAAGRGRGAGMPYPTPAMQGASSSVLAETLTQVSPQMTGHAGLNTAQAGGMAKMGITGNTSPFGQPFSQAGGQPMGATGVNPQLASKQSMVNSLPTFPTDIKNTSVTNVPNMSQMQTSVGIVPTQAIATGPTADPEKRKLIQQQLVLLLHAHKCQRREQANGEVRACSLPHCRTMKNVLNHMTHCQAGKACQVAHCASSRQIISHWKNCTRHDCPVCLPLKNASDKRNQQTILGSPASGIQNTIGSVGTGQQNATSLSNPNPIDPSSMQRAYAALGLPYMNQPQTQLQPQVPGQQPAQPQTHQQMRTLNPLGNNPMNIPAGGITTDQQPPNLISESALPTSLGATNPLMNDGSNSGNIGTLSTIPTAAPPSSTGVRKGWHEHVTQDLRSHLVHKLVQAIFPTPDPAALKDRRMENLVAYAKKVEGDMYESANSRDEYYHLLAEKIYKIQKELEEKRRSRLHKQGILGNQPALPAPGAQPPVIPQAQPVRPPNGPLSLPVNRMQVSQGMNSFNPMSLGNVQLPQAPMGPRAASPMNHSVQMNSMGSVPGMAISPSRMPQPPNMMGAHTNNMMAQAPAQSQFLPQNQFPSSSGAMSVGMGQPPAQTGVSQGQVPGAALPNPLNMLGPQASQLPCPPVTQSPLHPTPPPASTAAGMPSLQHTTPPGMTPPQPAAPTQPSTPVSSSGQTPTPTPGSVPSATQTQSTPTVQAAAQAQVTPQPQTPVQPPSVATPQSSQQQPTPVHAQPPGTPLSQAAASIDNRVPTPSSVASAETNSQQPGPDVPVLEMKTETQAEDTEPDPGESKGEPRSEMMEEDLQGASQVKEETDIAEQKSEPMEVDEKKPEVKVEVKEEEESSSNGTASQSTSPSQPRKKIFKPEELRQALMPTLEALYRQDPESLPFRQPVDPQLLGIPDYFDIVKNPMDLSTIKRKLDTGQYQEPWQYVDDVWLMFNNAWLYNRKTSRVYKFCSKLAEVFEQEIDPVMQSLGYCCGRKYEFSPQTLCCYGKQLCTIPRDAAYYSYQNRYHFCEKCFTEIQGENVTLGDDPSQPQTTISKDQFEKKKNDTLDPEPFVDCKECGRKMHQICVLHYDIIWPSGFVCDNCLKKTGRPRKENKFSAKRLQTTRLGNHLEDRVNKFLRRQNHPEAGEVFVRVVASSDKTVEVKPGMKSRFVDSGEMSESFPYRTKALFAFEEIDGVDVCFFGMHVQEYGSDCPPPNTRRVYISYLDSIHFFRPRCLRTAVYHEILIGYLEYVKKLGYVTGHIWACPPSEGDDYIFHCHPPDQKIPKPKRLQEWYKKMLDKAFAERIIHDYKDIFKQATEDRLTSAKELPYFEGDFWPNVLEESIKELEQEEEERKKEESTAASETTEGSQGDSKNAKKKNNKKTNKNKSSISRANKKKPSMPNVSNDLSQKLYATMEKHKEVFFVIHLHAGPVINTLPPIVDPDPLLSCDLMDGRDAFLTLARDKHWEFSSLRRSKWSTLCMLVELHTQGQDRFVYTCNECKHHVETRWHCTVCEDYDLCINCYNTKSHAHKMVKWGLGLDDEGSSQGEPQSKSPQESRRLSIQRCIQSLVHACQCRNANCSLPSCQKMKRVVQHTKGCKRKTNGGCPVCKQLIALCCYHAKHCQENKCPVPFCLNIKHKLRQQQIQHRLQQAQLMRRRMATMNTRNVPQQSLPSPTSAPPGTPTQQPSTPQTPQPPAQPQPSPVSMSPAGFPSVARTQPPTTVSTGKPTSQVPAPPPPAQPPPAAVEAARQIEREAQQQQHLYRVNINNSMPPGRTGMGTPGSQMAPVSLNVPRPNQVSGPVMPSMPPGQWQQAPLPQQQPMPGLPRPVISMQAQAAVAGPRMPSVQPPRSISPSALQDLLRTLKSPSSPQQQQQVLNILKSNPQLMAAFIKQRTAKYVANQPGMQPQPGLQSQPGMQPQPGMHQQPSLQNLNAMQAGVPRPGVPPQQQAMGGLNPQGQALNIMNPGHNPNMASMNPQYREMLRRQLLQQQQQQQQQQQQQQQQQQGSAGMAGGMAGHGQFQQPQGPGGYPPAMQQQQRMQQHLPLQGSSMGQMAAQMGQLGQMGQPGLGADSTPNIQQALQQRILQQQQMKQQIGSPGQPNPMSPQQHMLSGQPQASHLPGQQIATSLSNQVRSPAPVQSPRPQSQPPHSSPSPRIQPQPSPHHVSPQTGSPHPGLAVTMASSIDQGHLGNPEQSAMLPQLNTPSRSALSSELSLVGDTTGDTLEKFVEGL

[5] = Solubility of the compound at pH 5; type: physicochemical; conditions: buffer
[6] = biological target: T2, Bromodomain-containing protein 4 (Homo sapiens, UniProt O60885); assay: Inhibition of His6FLAG-tagged BRD4-BD12 expressed in Escherichia coli assessed as change in melting temperature at 100 uM by thermal shift assay; method in brief: as §1
[7] = biological target: PH-interacting protein (Homo sapiens) (UniProt Q8WWQ0); assay: Inhibition of His6FLAG-tagged PHIP-BD2 expressed in Escherichia coli assessed as change in melting temperature at 100 uM by thermal shift assay; method in brief: as §1
[8] = biological target: T2, Bromodomain-containing protein 4; assay: Inhibition of His6FLAG-tagged BRD4-BD1 expressed in Escherichia coli assessed as change in melting temperature at 100 uM by thermal shift assay; method in brief: as §1

ΔTm [1] [°C] | ΔTm [2] [°C] | ΔTm [3] [°C] | ΔTm [4] [°C] | solubility [5] [µg/mL] | ΔTm [6] [°C] | ΔTm [7] [°C] | ΔTm [8] [°C] | SMILES
< 1 | < 1 | 1 | 1.5 | 1120 (≈ 2430 µM) | 5 | < 1 | 2 | Cc1noc(C)c1-c1ccc(OCCCN2CCOCC2)c(S(=O)(=O)NC2CCCC2)c1
< 1 | < 1 | 1 | < 1 | < 1 | 5 | < 1 | 2 | Cc1ccc(-c2c(C)noc2C)cc1S(=O)(=O)NC1CCCC1
